Only some compounds are listed: those with a hit (about 1.9% of all), similar ones and a draw of the others.
IMP-1 inh-1 = blocks Pseudomonas aeruginosa IMP-1 metallo-beta-lactamase | actives 0.45% (n = 290,000) | purified IMP-1, nitrocefin hydrolysis, epi-absorbance fluorescence | AID 1556 | inhibition, % at 5.6 µM;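 active = inhibition above the mean plus 3 SD of all compounds in the same screening run, cut at about 4.5% in these data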
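System: purified IMP-1; amount: IMP-1 0.2 nM before substrate addition; compound: single dose, 5.6 µM; times: 25 °C, 15 min preincubation, 25 min reaction; signal: Epi-absorbance via hydrolysed-nitrocefin quenching of white-plate fluorescence, 480/530 nm, EDTA stop; benchmarks: DMSO with and without IMP-1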
CTSL1 counter = cathepsin L1 inhibition, PFM18AAP counter-screen; recombinant F. hepatica cathepsin L1, Z-Leu-Arg-MCA fluorescence; inhibition, % at 5.96 µM; actives 0.49% (n = 300,000);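 active = inhibition above the mean of all tested compounds plus 3 SD, set per screening campaign, cut at about 17% in these data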
p-CIP stab down = lowers stability of the mouse p/CIP coactivator protein | Q05BA5 | F442A p/CIP-EGFP cells, EGFP fluorescence, 16 h | decrease of EGFP signal, % at 10 µM | actives 0.01% (n = 290,000);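 active = EGFP signal decrease of at least 30% at 10 µM or well 3 SD below plate mean, unless failing retest; inactive = the rest, including hits failing retest or dose response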
VIM-2 inh = inhibitors of Pseudomonas aeruginosa VIM-2 metallo-beta-lactamase | purified VIM-2, nitrocefin hydrolysis, epi-absorbance fluorescence | inhibition, % at 5.6 µM | actives 0.89% (n = 290,000) | AID 1527;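 active = inhibition above the mean of all tested compounds plus 3 SD, cutoff set per screening run, cut at about 7.5% in these data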;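 note: red hydrolysis product quenches plate fluorescence so inhibitors raise well fluorescence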
UBC9 SUMO inh = SUMOylation inhibition | P63279 | HTRF SUMOylation assay, SAE1/SAE2 + UBC9, in vitro | inhibition, % at 35 µM | actives 0.36% (n = 290,000) | AID 2006; in the data active = inhibition above about 50%, passing the limit was not always enough; inconclusive = no clear call, values can overlap the other calls
Target sequence (P63279 whole entry, looked up): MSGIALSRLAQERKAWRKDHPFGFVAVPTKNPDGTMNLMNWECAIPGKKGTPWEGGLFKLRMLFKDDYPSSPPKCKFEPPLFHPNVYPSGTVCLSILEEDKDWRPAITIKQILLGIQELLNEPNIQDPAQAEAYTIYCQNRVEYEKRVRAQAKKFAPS
T cell modulator = modulates CD8 T cell binding to vesicles; 2C CD8+ T cell-vesicle binding, flow cytometry; stronger effect = lower value; actives 0.068% (n = 330,000); response (vesicle binding), % at 7 µM;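 active = response, share of CD8 T cells binding vesicles, and their 90th percentile fluorescence all below set limits, cut at about 80% in these data, passing the limit was not always enough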;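 note: values below 100% mean blocked vesicle binding to the CD8+ T cells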
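Also added: QL9-peptide-loaded Drosophila micro-vesicles bearing Ld, ICAM-1 and B7-1; Test system: purified 2C TCR transgenic mouse naive CD8+ T cells; Measured by: cytometric PE anti-B7-1 and Alexa647 anti-CD8 signals after 1% paraformaldehyde fixation; Timing: binding step 1.5 h, 37 °C, antibody labelling 20 min, ice.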
IMP-1 inh-2 = IMP-1 inhibition, counter-screen for VIM-2 inhibitors; shares compounds with VIM-2 inh; purified IMP-1, nitrocefin hydrolysis, epi-absorbance fluorescence; inhibition, % at 5.6 µM; 1,300 tested, under 10 active; call rule not given here
VIM-2 FRET ctr = counter-screen for VIM-2 inhibitors: epi-absorbance artifacts via FRET. inhibition, % at 5.6 µM. purified VIM-2, CCF2 FRET substrate hydrolysis. shares compounds with VIM-2 inh. actives 23% (n = 1,300). AID 1857;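 active = inhibition above the mean of all tested compounds plus 3 SD, cut at about 19% in these data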
TEM-1 counter = TEM-1 inhibition, counter-screen for VIM-2 inhibitors; shares compounds with VIM-2 inh; actives 3% (n = 1,300); Purified TEM-1, nitrocefin hydrolysis, epi-absorbance fluorescence; inhibition, % at 5.6 µM; AID 1866;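 active = inhibition above that campaign's mean inhibition plus 3 SD, cut at about 0.46% in these data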
Target sequence (P62593 whole entry, looked up): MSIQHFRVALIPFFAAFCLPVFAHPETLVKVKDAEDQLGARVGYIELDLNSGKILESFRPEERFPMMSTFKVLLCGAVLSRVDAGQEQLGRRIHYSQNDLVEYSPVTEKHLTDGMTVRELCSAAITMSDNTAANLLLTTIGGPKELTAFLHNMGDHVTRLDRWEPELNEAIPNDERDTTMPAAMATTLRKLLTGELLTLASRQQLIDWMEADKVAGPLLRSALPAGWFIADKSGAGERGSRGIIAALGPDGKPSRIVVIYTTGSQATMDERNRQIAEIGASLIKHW
VIM-2 confirm 2 = confirmation of P. aeruginosa VIM-2 metallo-beta-lactamase inhibitors. inhibition, % at 5.6 µM. shares compounds with VIM-2 inh. purified VIM-2, nitrocefin hydrolysis, epi-absorbance. AID 2187. actives 96% (n = 1,300);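 active = inhibition of the VIM-2 beta-lactamase enzyme above about 11% from the earlier first-round screen, limit read from the data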
A number is an active result; i = inactive; ? = inconclusive; nt = no result shown.

SMILES	IMP-1 inh-1	CTSL1 counter	p-CIP stab down	VIM-2 inh	UBC9 SUMO inh	T cell modulator	IMP-1 inh-2	VIM-2 FRET ctr	TEM-1 counter	VIM-2 confirm 2
COc1cc(CN(C)Cc2cccc3ccccc23)cc([N+](=O)[O-])c1O	i	i	i	i	i	i	nt	nt	nt	nt
Cc1ccc(N2C(=O)c3cccc(Oc4ccc(Cl)cc4)c3C2=O)c(C)c1	i	i	i	i	i	i	nt	nt	nt	nt
Cc1ccc(C(=O)NCC(=O)N2CCN(c3cccc(Cl)c3)CC2)s1	nt	nt	nt	nt	nt	i	nt	nt	nt	nt
CC(=O)c1c(Cl)nc2cccc3c2c1-c1ccccc1C3=O	i	i	i	20	i	i	i	i	i	31
CN(CCc1ccccc1)C(=O)c1ccc(NC(=O)Cc2ccc([N+](=O)[O-])cc2)cc1	nt	nt	nt	nt	nt	i	nt	nt	nt	nt
CSc1nc2sc3c(c2c(=S)[nH]1)CC(C)(C)OC3	i	nt	i	15	i	i	i	21	i	19
Cc1ccc2nc(Cl)c3cc(C(=O)NCCCN4CCCC4)sc3c2c1	i	i	i	13	i	i	i	i	i	27
O=C1c2ccccc2S(=O)(=O)N1CC(O)COc1ccc(Cl)cc1 (stereo not given)	i	i	i	i	i	i	nt	nt	nt	nt
CCn1c(-c2ccc(C)cc2)n[nH]c1=S	i	i	i	i	i	i	nt	nt	nt	nt
Cc1nn2c(-c3ccc(S(=O)(=O)N4CCN(CCO)CC4)o3)nnc2c2ccccc12	i	i	i	26	i	i	i	i	i	35
Cc1cc(C)c2c(c1)c1nnc(SCCN3CCCCC3)nc1n2C	i	nt	i	23	i	nt	i	i	i	33
Nc1cc(N)nc(SCCN2CCCCC2)n1	i	i	i	i	i	i	nt	nt	nt	nt
CCN(CC)CCn1c2c(c(SCC(=O)Nc3cc(C)on3)nc1=O)CCCC2	nt	i	nt	nt	nt	i	nt	nt	nt	nt
Cc1ccc2occ(/C=N/NC(=O)c3ccc(O)cc3)c(=O)c2c1	i	nt	i	i	i	i	nt	nt	nt	nt
Cc1cc(C)c2nc(C)cc(N/N=C/c3ccc(O)cc3)c2c1	i	i	i	13	i	i	i	i	i	19
O=C(NC1CCCC1)c1ccc(COc2ccccc2Br)o1	i	i	i	i	i	i	nt	nt	nt	nt
CN1CCN(CCCn2cnc3c(=O)oc4ccccc4c32)CC1	i	i	i	21	i	i	i	i	i	40
Cc1csc2c(C#N)c(=O)c3c(n12)CCC3	i	i	i	14	i	i	i	i	i	22
Cc1n[nH]c(C)c1N1C(=O)c2cccc3c(Br)ccc(c23)C1=O	i	i	i	29	i	i	i	i	i	33
Cc1ccc(CNc2c(C=O)c(=O)[nH]c3ccccc23)cc1	i	i	i	14	i	i	i	31	i	21
CC(C)CC(=O)CC1(O)C(=O)Nc2ccccc21 (stereo not given)	i	i	i	i	i	i	nt	nt	nt	nt
O=c1c2cccc3c2c(nn1CN1CCOCC1)-c1ccccc1-3	i	i	i	26	i	i	i	i	i	33
CCc1nc2sc3c(c2c(=S)[nH]1)CC(C)(C)OC3	i	nt	i	i	i	nt	nt	nt	nt	nt
Cc1ccc(-n2c(-c3nn(C)c(C)c3Cl)n[nH]c2=S)cc1	i	i	i	19	i	i	i	54	i	36
CSC[C@H](NC(=O)COc1cc2c(c3oc(=O)c(C)c(C)c13)CCC(C)(C)O2)C(=O)O	i	i	i	28	i	i	i	48	i	34
SMILES	IMP-1 inh-1	CTSL1 counter	p-CIP stab down	VIM-2 inh	UBC9 SUMO inh	T cell modulator	IMP-1 inh-2	VIM-2 FRET ctr	TEM-1 counter	VIM-2 confirm 2
COc1ccc(-c2nc(CS(=O)(=O)CC(=O)NCCCc3ccccc3)c(C)o2)cc1	i	i	i	i	i	i	nt	nt	nt	nt
CCN(CC)CCOc1ncnc2c1oc1ccccc12	i	i	i	15	i	i	i	i	i	14
CN(C)c1ccc(/C=N/N(CCC(=O)NC(C)(C)C)C2=NS(=O)(=O)c3ccccc32)cc1	i	i	i	20	i	i	i	i	i	i
O=C(NCCS(=O)(=O)N1CCN(Cc2ccccc2)CC1)c1ccc(F)cc1	nt	i	nt	nt	nt	i	nt	nt	nt	nt
C/C(CC(=O)Nc1c(C)cc(C)cc1C)=N\NC(=O)Cc1ccccc1	i	i	i	i	i	i	nt	nt	nt	nt
c1ccc(CN2CCOCC2)cc1	i	i	i	i	i	i	nt	nt	nt	nt
C/C=C1\C(OC2OC(CO)C(O)C(O)C2O)OC=C(C(=O)OC)C1CC(=O)OCC1C(C)C(OC(=O)CC2C(C(=O)OC)=COC(OC3OC(CO)C(O)C(O)C3O)/C2=C\C)CC1C(CO)CO (stereo not given)	i	i	i	i	i	i	nt	nt	nt	nt
COc1ccc(CNc2ncc(-c3ccccc3)n2C)cc1	i	i	i	i	i	i	nt	nt	nt	nt
Cc1cc(C)c(OCCN2CCCC2)c(Cl)c1	i	i	i	i	i	i	nt	nt	nt	nt
COc1ccc(Nc2cc(C)nc3nc(C)nn23)cc1Cl	i	i	i	19	i	i	i	i	i	29
O=C(COc1ccc2c3c(c(=O)oc2c1)CCC3)NCCN1CCOCC1	i	i	i	19	i	i	i	i	i	25
O=C(CN1CCOCC1)n1c2ccccc2c2ccccc21	i	i	i	i	i	i	nt	nt	nt	nt
COc1cc(OC)c2c(=O)c(OC)c(-c3ccc(OC)c(OC)c3)oc2c1	i	i	i	16	i	i	i	i	i	35
Cc1ccc2c(c1)c1nc3ccccc3nc1n2C	i	i	i	14	i	i	i	i	i	16
Cc1c(N2C(=O)/C(=C\c3ccccc3O)SC2=S)c(=O)n(-c2ccccc2)n1C	i	i	i	i	i	i	nt	nt	nt	nt
COc1cc(NC(=O)C2=C(C)OCCS2)c(Cl)cc1C(=O)NCCN(C)C	i	i	i	14	i	i	i	i	i	27
COc1cnc(-c2ccccn2)nc1Sc1ccccc1	i	i	i	i	i	i	nt	nt	nt	nt
COc1cc(C(=O)Nc2nnc(S(=O)(=O)N3CCCCCC3)s2)cc(OC)c1OC	i	i	i	i	i	i	nt	nt	nt	nt
CCn1c2ccccc2c2nnc(SCCN3CCCCC3)nc21	i	i	i	19	i	i	i	i	i	22
CCSc1nnc2ccc(-c3ccc(OC)c(OC)c3)nn12	i	i	i	31	i	i	i	i	i	44
O=C(COC(=O)c1ccc2ncsc2c1)Nc1ccccc1Br	nt	nt	nt	nt	nt	i	nt	nt	nt	nt
Clc1ccc(-c2csc(=Nc3cccnc3)n2CCCn2ccnc2)cc1Cl	i	i	i	30	i	i	i	i	i	35

Bioassay records from PubChem BioAssay.
